Here are results for 18 compounds from ChEMBL document CHEMBL1153378, “Synthesis and evaluation of myxochelin analogues as antimetastatic agents” (Bioorg Med Chem, 2009).

Data set [1] in a line: Antiinvasive activity against mouse 26-L5 cells assessed as inhibition of cell invasion by Matrigel assay. It is filed as functional, cell-based.
A short description of data set [2]: Cytotoxicity against mouse 26-L5 cells after 24 hrs. It is filed as functional, cell-based. In short, it runs like this: (§1)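 Murine colon 26-L5 carcinoma cells at 1 × 10⁴ cells/well in RPMI with 10% FCS and L-glutamine, exposed to test compound at various concentrations (DMSO solutions) for 24 h. Wells PBS-washed, crystal violet stain 30 min, dye extracted with 30% acetic acid, absorbance read at 590 nm. Mean ± SD; Student's two-tailed t-test vs control.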

A short description of data set [3]: Antiinvasive activity against mouse 26-L5 cells assessed as inhibition of cell invasion at 2.5 uM by Matrigel assay. It is filed as functional.
Data set [4] in a line: Cytotoxicity against mouse 26-L5 cells at 5.6 uM after 24 hrs. It is filed as functional. In short, it runs like this:
as §1

A short description of data set [5]: Cytotoxicity against mouse 26-L5 cells at 7.5 uM after 24 hrs. It is filed as functional. An outline of the steps:
as §1

Data set [6] deals with 72 kDa type IV collagenase (Mus musculus) (UniProt P33434). Nature of the data set: Inhibition of MMP2 in mouse 26-L5 cells at 0.25 uM by gelatin based zymography assay. It is filed as cell-based. An outline of the steps:
(§2)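 Gelatin zymography: conditioned medium of colon 26-L5 cells run non-reducing on 10% SDS–PAGE with 0.1% gelatin. Gels rinsed twice 1 h at room temperature (50 mM Tris–HCl, 2.5% Triton X-100, 5 mM CaCl₂, 0.05% NaN₃), strips incubated 24 h at 37 °C in reaction buffer with test compound at various concentrations, then Coomassie stained. Mean ± SD, two-tailed t-test.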

The target of data set [7] is Matrix metalloproteinase-9 (Mus musculus) (UniProt P41245). Nature of the data set: Inhibition of MMP9 in mouse 26-L5 cells at 0.25 uM by gelatin based zymography assay. It is filed as cell-based. An outline of the steps: as §2
Chain of Matrix metalloproteinase-9 (Mus musculus) (P41245 whole entry): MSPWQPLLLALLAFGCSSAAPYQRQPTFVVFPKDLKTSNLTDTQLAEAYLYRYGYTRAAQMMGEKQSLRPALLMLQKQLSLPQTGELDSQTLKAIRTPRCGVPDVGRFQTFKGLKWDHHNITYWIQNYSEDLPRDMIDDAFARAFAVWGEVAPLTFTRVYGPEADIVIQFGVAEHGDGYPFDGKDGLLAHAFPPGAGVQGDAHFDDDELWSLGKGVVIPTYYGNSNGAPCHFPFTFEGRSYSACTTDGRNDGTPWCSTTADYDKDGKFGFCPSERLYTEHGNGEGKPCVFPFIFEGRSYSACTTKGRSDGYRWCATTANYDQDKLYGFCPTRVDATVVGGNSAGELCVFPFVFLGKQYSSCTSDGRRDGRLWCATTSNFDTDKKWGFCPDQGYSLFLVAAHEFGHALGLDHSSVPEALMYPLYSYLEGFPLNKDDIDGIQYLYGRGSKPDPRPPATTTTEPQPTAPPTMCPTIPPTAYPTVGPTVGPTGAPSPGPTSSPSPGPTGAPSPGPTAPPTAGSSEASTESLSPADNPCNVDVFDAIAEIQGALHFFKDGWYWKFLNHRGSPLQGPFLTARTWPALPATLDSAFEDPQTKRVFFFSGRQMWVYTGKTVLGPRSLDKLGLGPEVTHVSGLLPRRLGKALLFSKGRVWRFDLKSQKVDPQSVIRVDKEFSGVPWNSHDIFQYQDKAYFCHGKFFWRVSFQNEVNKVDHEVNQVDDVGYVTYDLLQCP
Data set [8] can be described thus: Antimetastatic activity against mouse 26-L5 cells xenografted BALB/c mouse assessed as inhibition of lung tumor metastasis at 50 mg/kg, ip dosed once daily for 14 days. It is filed as functional. As to conditions: 336 h, route intraperitoneal. An outline of the steps: (§3)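 BALB/c mice injected iv via tail vein with colon 26-L5 cells in cold PBS; compound given ip at 50 mg/kg (1 mg/mouse in 200 µL PBS); controls received 200 µL PBS. Body weight followed; mice killed 14 days after inoculation, lungs fixed in Bouin's solution, surface colonies counted under dissecting microscope. Student's two-tailed t-test.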

For data set [9], the system named is Mus musculus. The data set is described as follows: Toxicity in mouse 26-L5 cells xenografted BALB/c mouse assessed as body weight loss at 50 mg/kg, ip dosed once daily for 14 days. It is filed as organism-based. Also noted: dose 50 mg/kg, route intraperitoneal. As to conditions: in vivo, 336 h. In short, it runs like this:
as §3

Data set [10] is filed under the species Mus musculus. Nature of the data set: Inhibition of cell migration of mouse 26-L5 cells at 2.5 uM by Matrigel assay. It is filed as functional.
For data set [11], the species on record is Mus musculus. Nature of the data set: Inhibition of mouse 26-L5 cells adhesion to extracellular matrix proteins at 2.5 uM after 24 hrs by crystal violet assay. It is filed as functional. An outline of the steps:
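Colon 26-L5 cells pre-treated with compound 24 h at 37 °C, 5% CO₂, then resuspended in RPMI/10% FCS/L-glutamine and seeded at 4 × 10⁴ cells/well on fibronectin- or Matrigel-coated wells. Attachment 1 h at 37 °C; non-adherent cells aspirated; adherent cells fixed in 20% formalin 4 °C 1 h, crystal violet stained 30 min. Mean ± SD, two-tailed t-test.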

Data set [12] addresses 72 kDa type IV collagenase (Mus musculus) (UniProt P33434). Nature of the data set: Inhibition of MMP2 in mouse 26-L5 cells at 2.5 uM by gelatin based zymography assay. It is filed as cell-based. In short, it runs like this: as §2
Data set [13] concerns the target Matrix metalloproteinase-9 (Mus musculus) (UniProt P41245). The data set is described as follows: Inhibition of MMP9 in mouse 26-L5 cells at 2.5 uM by gelatin based zymography assay. It is filed as cell-based. An outline of the steps: as §2

Active and inactive are the calls of the source. The rule behind the calls is not given here.

Chain of 72 kDa type IV collagenase (Mus musculus) (P33434 whole entry): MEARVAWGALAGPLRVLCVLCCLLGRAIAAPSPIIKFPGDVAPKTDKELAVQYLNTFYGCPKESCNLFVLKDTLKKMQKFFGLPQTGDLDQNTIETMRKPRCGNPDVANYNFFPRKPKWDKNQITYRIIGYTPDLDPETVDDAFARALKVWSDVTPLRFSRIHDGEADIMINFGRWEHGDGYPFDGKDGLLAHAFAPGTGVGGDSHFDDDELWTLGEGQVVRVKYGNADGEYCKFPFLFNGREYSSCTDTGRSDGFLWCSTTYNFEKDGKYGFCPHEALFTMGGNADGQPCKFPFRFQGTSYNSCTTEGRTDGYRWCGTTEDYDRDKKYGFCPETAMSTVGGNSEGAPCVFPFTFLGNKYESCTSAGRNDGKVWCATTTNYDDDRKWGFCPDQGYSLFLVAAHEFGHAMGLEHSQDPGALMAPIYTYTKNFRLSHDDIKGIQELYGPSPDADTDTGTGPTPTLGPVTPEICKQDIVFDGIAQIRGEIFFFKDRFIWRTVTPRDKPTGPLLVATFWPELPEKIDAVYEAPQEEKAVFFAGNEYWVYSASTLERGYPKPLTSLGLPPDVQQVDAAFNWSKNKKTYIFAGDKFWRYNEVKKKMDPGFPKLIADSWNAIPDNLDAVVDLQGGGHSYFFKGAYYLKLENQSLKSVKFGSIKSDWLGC

With `O=C(NCCCCCNC(=O)c1cccc(O)c1O)c1cccc(O)c1O`, the results for the IC50 in [1] and in data set [2] were greater than 2.5 µM and 2.7 µM, respectively. In addition, in data set [3], the inhibition at 2.5 µM came out at 45%.

Turning to `O=C(NCCCC[C@@H](CNC(=O)c1cccc(O)c1O)NC(=O)c1cccc(O)c1O)c1cccc(O)c1O`, the IC50 in data set [1] is 0.52 µM; in data set [2], greater than 5.6 µM. The same compound had an inhibition at 5.6 µM in data set [4] of 0%.

With `COC(=O)[C@H](CCCCNC(=O)c1ccccc1)NC(=O)c1cccc(O)c1O`, the IC50 is greater than 2.5 µM in [1] and greater than 7.5 µM in data set [2]. Moreover, the inhibition at 2.5 µM in data set [3] was determined as 0%. This compound also showed an inhibition at 7.5 µM in [5] of 0%.

For `NC[C@H](CCCCNC(=O)c1cccc(O)c1O)NC(=O)c1cccc(O)c1O`, the values for the IC50 in data set [1] and in data set [2] were 0.73 µM and greater than 7.5 µM, respectively. For the same compound, testing at 7.5 µM in data set [5] gave an inhibition of 40%.

For `NC(=O)[C@H](CCCCNC(=O)c1cccc(O)c1O)NC(=O)c1cccc(O)c1O`, the IC50 was 0.091 µM in data set [1] and greater than 7.5 µM in data set [2]. This compound also displayed an inhibition at 7.5 µM in data set [5] of 0%. Further, the figures for the inhibition in data set [6] and in data set [7] were 44% and 33%, respectively. The inhibition in vivo at 50 mg/kg in [8] came out at 35%. Further, in the data set with Mus musculus [9], the Activity result is “Non-toxic”. Besides, the inhibition result in the data set listed under Mus musculus [10] and in the data set filed under Mus musculus [11] was “inactive” each time.

On to `N#C[C@H](CCCCNC(=O)c1cccc(O)c1O)NC(=O)c1cccc(O)c1O`, for which the IC50 is greater than 2.5 µM in data set [1] and 7.5 µM in data set [2]. The inhibition at 2.5 µM in data set [3] stood at 45%.

For `COC(=O)[C@H](CCCCNC(=O)c1cccc(O)c1O)NC(=O)c1cccc(O)c1O`, the figures for the IC50 in data set [1] and in data set [2] were 1.5 µM and greater than 7.5 µM, respectively. The inhibition at 7.5 µM in data set [5] is 10%.

For `COC(=O)[C@H](CCCCCNC(=O)c1cccc(O)c1O)NC(=O)c1cccc(O)c1O`, the IC50 was found to be 1.7 µM in data set [1] and 1.6 µM in data set [2].

As for `COC(=O)[C@H](CCCCNC(=O)c1cccc(O)c1O)NC(C)=O`, the IC50 in [1] was 2.4 µM; in [2], greater than 7.5 µM. The compound further registered an inhibition at 7.5 µM in data set [5] of 0%.

With `O=C(NCCCC[C@H](CO)NC(=O)c1cccc(O)c1O)c1cccc(O)c1O`, the IC50 in data set [1] was 2.2 µM; in [2], greater than 7.5 µM. Moreover, the inhibition at 7.5 µM in data set [5] turned out to be 30%.

On to `O=C(NCCCC[C@H](NC(=O)c1cccc(O)c1O)C(=O)O)c1cccc(O)c1O`, for which the IC50 was greater than 2.5 µM in data set [1] and greater than 7.5 µM in data set [2]. Moreover, the inhibition at 2.5 µM in data set [3] was 30%. Besides, the inhibition at 7.5 µM in [5] came to 0%.

As to `COC(=O)[C@H](CCCNC(=O)c1cccc(O)c1O)NC(=O)c1cccc(O)c1O`, the IC50 in data set [1] was 2.5 µM; in data set [2], greater than 7.5 µM. In data set [5], the inhibition at 7.5 µM was 45%.

On to `COC(=O)[C@H](CCCCNC(=O)c1cccc(O)c1O)NC(=O)c1ccccc1`, for which the IC50 in data set [1] was 1 µM; in data set [2], greater than 7.5 µM. The compound also yielded an inhibition at 7.5 µM in data set [5] of 0%.

With `COC(=O)[C@H](CCCCNC(=O)c1cccc(OC)c1OC)NC(=O)c1cccc(OC)c1OC`, the IC50 in data set [1] is greater than 2.5 µM; in data set [2] it was greater than 7.5 µM. Also, the inhibition at 2.5 µM in [3] amounted to 25%. Also, the inhibition at 7.5 µM in data set [5] came out at 0%.

With `COC(=O)[C@H](CCNC(=O)c1cccc(O)c1O)NC(=O)c1cccc(O)c1O`, the IC50 is greater than 2.5 µM in data set [1] and greater than 7.5 µM in data set [2]. Besides, in data set [3], the inhibition at 2.5 µM was found to be 40%. The compound also came in with an inhibition at 7.5 µM in data set [5] of 13%.

As for `O=C(NCCCC[C@H](NC(=O)c1cccc(O)c1O)C(=O)NO)c1cccc(O)c1O`, the IC50 in data set [1] is 0.98 µM; in data set [2], greater than 7.5 µM. The same compound displayed an inhibition at 7.5 µM in data set [5] of 0%.

On to `NC(=O)[C@H](CCCCNC(=O)c1cccc(O)c1O)NC(=O)c1ccccc1`, for which the IC50 in data set [1] was 0.26 µM; in data set [2] it was greater than 7.5 µM. For the same compound, in [5], testing at 7.5 µM gave an inhibition of 0%.

For `O=C(NCCCC[C@@H](CO)NC(=O)c1cccc(O)c1O)c1cccc(O)c1O`, the figures for the IC50 in [1] and in [2] were 0.59 µM and greater than 7.5 µM, respectively. Moreover, the inhibition at 7.5 µM in data set [5] was 20%. The inhibition came to 35% in data set [12] and 39% in data set [13]. Besides, the inhibition entry in the data set listed under Mus musculus [10] and in the data set filed under Mus musculus [11] was “inactive” each time.
